In ChEMBL document CHEMBL5696442, “Discovery of type II inhibitors of TGFβ-activated kinase 1 (TAK1) and mitogen-activated protein kinase kinase kinase kinase 2 (MAP4K2)” (J Med Chem, 2015):
Calls of active or inactive are those of the source. No cut-off for these calls is given here.

Key:
[1] = target: Macrophage colony-stimulating factor 1 receptor (Homo sapiens) (UniProt P07333); assay: Inhibition of CSF1R (unknown origin) at 1 uM by Ambit Kinomescan binding assay relative to control; values are per cent of control
[2] = target: Cyclin-dependent kinase 8 (Homo sapiens) (UniProt P49336); assay: Inhibition of CDK8 (unknown origin) at 1 uM by Ambit Kinomescan binding assay relative to control
[3] = target: T1, Mitogen-activated protein kinase kinase kinase 7 (Homo sapiens) (UniProt O43318); assay: Inhibition of TAK1 (unknown origin) at 1 uM by Ambit Kinomescan binding assay relative to control; values are per cent of control
T1 sequence (whole entry): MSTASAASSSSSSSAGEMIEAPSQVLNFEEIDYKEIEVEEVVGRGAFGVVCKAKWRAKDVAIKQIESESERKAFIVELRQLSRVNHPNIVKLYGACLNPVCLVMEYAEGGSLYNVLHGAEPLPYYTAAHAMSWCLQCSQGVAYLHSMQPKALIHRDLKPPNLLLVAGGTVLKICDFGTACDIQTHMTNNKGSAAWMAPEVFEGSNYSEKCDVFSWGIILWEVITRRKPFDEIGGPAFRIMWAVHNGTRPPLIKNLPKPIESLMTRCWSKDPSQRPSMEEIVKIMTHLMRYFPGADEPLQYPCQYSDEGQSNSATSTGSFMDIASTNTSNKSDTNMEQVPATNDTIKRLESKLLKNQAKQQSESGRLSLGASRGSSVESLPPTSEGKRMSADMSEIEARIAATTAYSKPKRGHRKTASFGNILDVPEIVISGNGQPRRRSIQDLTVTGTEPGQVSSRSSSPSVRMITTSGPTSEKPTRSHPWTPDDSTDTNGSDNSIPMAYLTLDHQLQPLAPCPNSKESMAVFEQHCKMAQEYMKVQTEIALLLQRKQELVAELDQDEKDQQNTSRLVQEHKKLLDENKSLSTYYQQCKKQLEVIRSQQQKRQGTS

[4] = target: Serine/threonine-protein kinase MRCK alpha (Homo sapiens) (UniProt Q5VT25); assay: Inhibition of MRCKA (unknown origin) at 1 uM by Ambit Kinomescan binding assay relative to control
[5] = target: Mitogen-activated protein kinase kinase kinase 20 (Homo sapiens, UniProt Q9NYL2); assay: Inhibition of ZAK K1 labeling site in human Huh-7 cells at 1 uM by KiNativ Profiling analysis relative to control; assay type: cell-based
[6] = target: Mitogen-activated protein kinase 8 (Homo sapiens, UniProt P45983); assay: Inhibition of JNK1 (unknown origin) at 10 uM by Ambit Kinomescan binding assay relative to control
[7] = target: T2, Eukaryotic elongation factor 2 kinase (Homo sapiens) (UniProt O00418); assay: Inhibition of eEF2K ATP labeling site harbouring YIKYNSNSGFVRDDNIR in human A-375 cells at 0.5 uM by KiNativ Profiling analysis relative to control; assay type: cell-based
T2 sequence (whole entry): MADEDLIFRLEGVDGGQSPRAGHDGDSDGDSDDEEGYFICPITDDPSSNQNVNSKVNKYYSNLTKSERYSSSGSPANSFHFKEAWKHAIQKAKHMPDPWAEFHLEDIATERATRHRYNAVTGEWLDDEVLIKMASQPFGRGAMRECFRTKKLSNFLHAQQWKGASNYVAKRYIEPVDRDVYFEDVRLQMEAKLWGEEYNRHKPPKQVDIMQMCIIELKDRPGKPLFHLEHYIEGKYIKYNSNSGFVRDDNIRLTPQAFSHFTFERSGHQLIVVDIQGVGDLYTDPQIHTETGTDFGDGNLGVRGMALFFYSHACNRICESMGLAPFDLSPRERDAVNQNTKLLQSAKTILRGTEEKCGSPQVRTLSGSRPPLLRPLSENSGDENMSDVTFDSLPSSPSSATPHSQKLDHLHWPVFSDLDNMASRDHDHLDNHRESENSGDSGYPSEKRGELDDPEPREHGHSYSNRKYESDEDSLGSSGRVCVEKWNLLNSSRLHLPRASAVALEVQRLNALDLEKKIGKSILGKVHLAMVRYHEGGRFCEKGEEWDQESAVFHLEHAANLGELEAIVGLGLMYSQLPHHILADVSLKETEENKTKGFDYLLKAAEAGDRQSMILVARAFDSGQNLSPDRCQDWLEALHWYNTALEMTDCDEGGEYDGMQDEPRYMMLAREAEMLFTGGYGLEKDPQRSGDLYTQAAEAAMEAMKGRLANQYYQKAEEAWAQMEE

[8] = target: Cyclin-dependent kinase 8/19 (Homo sapiens) (UniProt P49336+Q9BWU1); assay: Inhibition of CDK8/11 K2 labeling site in human Huh-7 cells at 1 uM by KiNativ Profiling analysis relative to control; assay type: cell-based
[9] = target: Rho-associated protein kinase 2 (Homo sapiens) (UniProt O75116); assay: Inhibition of ROCK2 (unknown origin) at 10 uM by Ambit Kinomescan binding assay
Method in brief: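 ATP-site competition binding assay across a panel of more than 420 kinases, with each compound tested at 10 or 1 μM.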

[10] = target: Serine/threonine-protein kinase 26 (Homo sapiens) (UniProt Q9P289); assay: Inhibition of MST4 K1 labeling site in human Huh-7 cells at 1 uM by KiNativ Profiling analysis relative to control; assay type: cell-based
[11] = target: Microtubule-associated serine/threonine-protein kinase 3 (Homo sapiens) (UniProt O60307); assay: Inhibition of MAST3 Lys2 labeling site in human A-375 cells at 0.5 uM by KiNativ Profiling analysis relative to control; assay type: cell-based
[12] = target: Serine/threonine-protein kinase 26 (Homo sapiens) (UniProt Q9P289); assay: Inhibition of MST4 Lys1 labeling site in human A-375 cells at 0.05 uM by KiNativ Profiling analysis relative to control; assay type: cell-based
[13] = target: RAC-alpha serine/threonine-protein kinase (Homo sapiens) (UniProt P31749); assay: Inhibition of AKT1 (unknown origin) at 10 uM by Ambit Kinomescan binding assay
[14] = target: Ribosomal protein S6 kinase alpha-2 (Homo sapiens) (UniProt Q15349); assay: Inhibition of C-terminal RPS6KA2 kinase domain 2 (unknown origin) at 10 uM by Ambit Kinomescan binding assay
[15] = target: Cyclin-dependent kinase 18 (Homo sapiens) (UniProt Q07002); assay: Inhibition of PCTAIRE3 Lys1 labeling site in human Huh-7 cells at 1 uM by KiNativ Profiling analysis relative to control; assay type: cell-based
[16] = target: Dual specificity mitogen-activated protein kinase kinase 1 (Homo sapiens) (UniProt Q02750); assay: Inhibition of MAP2K1 Lys2 labeling site harbouring DVKPSNILVNSR in human Huh-7 cell lysate at 1 uM by KiNativ Profiling analysis relative to control; assay type: subcellular
[17] = target: Cyclin-dependent kinase 11B (Homo sapiens) (UniProt P21127); assay: Inhibition of PITSLRE Lys2 labeling site in human Huh-7 cells at 1 uM by KiNativ Profiling analysis relative to control; assay type: cell-based
[18] = target: Serine/threonine-protein kinase PLK1 (Homo sapiens) (UniProt P53350); assay: Inhibition of PLK1 Lys1 labeling site harbouring CFEISDADTKEVFAGKIVPK in human Huh-7 cell lysate at 1 uM by KiNativ Profiling analysis relative to control; assay type: subcellular
Sequence of Serine/threonine-protein kinase PLK1 (Homo sapiens) (P53350 whole entry): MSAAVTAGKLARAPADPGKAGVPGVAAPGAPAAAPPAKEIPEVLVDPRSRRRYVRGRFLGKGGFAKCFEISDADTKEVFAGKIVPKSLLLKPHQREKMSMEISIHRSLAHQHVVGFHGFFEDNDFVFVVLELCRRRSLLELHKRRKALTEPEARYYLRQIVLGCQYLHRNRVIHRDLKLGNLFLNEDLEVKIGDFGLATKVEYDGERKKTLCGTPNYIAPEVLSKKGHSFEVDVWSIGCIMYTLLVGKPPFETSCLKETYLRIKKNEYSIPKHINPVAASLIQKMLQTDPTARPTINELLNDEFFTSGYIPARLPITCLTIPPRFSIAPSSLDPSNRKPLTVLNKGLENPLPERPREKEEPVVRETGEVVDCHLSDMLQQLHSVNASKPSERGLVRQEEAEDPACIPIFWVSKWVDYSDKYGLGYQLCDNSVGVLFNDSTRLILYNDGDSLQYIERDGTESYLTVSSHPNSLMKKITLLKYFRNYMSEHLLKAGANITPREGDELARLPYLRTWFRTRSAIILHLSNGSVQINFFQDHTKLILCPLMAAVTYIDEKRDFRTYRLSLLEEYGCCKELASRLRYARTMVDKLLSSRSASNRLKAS

Sequence of Serine/threonine-protein kinase 26 (Homo sapiens) (Q9P289 2-416 limits assumed): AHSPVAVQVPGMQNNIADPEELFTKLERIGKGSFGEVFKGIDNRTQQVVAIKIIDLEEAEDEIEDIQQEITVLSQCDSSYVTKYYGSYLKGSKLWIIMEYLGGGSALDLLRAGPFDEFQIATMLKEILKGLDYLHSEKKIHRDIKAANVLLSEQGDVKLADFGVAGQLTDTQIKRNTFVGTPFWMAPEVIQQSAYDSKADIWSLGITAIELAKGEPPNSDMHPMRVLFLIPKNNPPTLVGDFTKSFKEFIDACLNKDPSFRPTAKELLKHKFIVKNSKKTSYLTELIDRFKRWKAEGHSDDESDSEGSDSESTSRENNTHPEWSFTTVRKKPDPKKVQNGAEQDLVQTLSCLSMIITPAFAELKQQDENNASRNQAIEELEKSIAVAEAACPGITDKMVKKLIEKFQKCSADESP
Sequence of Cyclin-dependent kinase 18 (Homo sapiens) (Q07002 whole entry): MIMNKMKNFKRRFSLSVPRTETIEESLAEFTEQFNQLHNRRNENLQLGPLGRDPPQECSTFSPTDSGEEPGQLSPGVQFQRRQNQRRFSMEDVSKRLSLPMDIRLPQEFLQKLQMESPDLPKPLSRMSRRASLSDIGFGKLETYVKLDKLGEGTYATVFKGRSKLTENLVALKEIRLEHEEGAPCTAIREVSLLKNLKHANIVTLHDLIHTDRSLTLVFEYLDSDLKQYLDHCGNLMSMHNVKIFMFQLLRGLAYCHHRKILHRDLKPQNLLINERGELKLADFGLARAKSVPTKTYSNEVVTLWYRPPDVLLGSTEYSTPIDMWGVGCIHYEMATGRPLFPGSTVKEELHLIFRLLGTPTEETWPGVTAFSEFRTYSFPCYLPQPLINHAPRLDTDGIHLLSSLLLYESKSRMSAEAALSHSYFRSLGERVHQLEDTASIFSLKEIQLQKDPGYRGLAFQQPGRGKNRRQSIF
Sequence of Cyclin-dependent kinase 11B (Homo sapiens) (P21127 whole entry): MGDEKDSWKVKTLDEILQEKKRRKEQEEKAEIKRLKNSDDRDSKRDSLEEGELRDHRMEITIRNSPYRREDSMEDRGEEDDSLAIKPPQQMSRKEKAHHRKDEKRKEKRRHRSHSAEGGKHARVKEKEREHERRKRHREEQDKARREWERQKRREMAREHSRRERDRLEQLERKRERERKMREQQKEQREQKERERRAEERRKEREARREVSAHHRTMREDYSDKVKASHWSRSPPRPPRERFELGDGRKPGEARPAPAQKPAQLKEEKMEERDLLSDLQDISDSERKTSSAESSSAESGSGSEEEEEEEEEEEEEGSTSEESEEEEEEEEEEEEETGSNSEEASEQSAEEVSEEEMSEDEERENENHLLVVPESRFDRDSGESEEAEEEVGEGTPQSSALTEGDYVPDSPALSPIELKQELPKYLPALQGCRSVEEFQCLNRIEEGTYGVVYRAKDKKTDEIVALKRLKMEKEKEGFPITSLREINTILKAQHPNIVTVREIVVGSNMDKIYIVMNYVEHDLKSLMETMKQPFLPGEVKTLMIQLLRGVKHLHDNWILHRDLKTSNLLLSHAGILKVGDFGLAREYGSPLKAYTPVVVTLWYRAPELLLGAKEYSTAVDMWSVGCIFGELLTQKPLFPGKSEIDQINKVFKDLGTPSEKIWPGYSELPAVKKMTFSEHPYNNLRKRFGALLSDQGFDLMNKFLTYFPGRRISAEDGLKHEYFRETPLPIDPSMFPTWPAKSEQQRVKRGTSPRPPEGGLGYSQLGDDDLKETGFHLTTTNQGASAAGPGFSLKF
Sequence of RAC-alpha serine/threonine-protein kinase (Homo sapiens) (P31749 whole entry, the tested form may be a part): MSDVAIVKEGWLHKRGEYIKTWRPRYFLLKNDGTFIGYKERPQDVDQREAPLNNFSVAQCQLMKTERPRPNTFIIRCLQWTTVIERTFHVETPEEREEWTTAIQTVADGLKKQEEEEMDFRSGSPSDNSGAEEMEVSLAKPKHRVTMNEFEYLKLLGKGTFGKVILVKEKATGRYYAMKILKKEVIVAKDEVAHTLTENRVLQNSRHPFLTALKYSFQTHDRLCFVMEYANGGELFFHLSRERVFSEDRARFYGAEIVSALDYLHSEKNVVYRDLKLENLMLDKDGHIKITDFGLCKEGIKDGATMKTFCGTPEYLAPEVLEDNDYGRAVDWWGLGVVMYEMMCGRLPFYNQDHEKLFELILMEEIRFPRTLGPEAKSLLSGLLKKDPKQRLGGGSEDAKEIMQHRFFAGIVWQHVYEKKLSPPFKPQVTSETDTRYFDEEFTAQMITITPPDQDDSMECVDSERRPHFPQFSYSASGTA
Sequence of Macrophage colony-stimulating factor 1 receptor (Homo sapiens) (P07333 whole entry): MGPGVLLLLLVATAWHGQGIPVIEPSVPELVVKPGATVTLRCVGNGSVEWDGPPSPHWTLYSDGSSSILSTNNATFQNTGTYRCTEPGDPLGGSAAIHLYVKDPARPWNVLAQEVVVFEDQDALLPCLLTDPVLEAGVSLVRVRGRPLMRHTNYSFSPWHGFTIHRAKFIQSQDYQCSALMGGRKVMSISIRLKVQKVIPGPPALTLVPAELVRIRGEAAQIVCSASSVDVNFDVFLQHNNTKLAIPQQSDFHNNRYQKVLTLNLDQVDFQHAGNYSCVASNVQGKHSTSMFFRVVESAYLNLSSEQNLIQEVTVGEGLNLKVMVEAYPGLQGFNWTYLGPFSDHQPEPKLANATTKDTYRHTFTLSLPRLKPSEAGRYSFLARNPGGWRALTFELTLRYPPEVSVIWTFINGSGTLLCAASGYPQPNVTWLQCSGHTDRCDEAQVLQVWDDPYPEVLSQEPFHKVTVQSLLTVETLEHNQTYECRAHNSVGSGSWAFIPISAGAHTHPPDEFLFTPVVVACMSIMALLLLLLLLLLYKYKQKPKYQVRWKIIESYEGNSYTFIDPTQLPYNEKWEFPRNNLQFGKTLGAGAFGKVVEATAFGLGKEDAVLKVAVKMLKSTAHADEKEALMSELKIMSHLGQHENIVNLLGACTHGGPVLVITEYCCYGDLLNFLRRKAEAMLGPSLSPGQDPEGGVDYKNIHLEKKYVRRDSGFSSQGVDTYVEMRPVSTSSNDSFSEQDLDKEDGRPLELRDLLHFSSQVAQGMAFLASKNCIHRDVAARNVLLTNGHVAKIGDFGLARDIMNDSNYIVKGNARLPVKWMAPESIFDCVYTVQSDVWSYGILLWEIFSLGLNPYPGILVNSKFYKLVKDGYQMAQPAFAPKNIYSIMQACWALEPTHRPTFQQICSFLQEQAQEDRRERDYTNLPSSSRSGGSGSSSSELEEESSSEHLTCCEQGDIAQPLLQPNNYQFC
Sequence of Mitogen-activated protein kinase kinase kinase 20 (Q9NYL2 2-800 limits assumed): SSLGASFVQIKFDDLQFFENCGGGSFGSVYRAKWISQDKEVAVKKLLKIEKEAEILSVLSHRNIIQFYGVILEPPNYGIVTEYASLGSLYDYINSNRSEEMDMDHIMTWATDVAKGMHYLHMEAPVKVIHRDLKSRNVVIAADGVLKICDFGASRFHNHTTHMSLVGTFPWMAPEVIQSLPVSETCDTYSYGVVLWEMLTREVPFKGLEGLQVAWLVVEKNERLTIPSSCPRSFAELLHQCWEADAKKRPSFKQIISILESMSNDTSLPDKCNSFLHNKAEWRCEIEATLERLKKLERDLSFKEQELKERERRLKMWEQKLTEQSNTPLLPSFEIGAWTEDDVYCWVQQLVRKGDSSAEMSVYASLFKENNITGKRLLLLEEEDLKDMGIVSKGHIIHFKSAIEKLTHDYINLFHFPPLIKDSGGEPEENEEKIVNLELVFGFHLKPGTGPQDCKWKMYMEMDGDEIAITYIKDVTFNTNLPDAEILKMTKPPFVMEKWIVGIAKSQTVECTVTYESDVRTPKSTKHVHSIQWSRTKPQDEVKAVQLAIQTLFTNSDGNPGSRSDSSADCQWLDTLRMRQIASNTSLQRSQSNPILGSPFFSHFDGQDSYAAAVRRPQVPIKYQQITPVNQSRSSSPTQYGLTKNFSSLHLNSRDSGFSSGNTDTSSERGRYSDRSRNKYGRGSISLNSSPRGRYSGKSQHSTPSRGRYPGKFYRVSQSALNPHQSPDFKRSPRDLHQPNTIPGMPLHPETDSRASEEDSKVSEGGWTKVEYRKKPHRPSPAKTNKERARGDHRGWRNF
Sequence of Cyclin-dependent kinase 8 (Homo sapiens) (P49336 whole entry): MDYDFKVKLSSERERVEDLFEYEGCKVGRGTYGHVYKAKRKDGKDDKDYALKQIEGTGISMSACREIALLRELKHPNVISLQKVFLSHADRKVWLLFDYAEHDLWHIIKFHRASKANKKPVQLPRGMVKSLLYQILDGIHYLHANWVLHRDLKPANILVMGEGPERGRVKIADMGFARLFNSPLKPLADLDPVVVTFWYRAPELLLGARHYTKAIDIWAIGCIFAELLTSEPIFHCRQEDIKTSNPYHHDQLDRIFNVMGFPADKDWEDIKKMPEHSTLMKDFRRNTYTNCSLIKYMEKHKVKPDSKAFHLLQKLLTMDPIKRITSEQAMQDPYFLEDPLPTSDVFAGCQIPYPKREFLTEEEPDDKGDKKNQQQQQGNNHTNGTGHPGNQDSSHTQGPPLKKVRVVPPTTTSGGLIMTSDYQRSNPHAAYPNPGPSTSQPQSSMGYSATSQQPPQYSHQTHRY

CCN1CCN(Cc2ccc(NC(=O)c3ccc(C)c(/C=C/c4cnc5[nH]ccc5c4OC)c3)cc2C(F)(F)F)CC1
residual activity [1]: 0.75% | inhibition [2]: 25% | percent of control [3]: 1.2% | inhibition [4]: 79%

CCN1CCN(Cc2ccc(NC(=O)c3ccc(C)c(Oc4ccnc5[nH]ccc45)c3)cc2C(F)(F)F)CC1
inhibition [5]: 50.3% | inhibition [6]: 0% | inhibition [7]: 0.1% | inhibition [8]: -4.7% | inhibition [9]: inactive | inhibition [10]: 5.3% | inhibition [11]: 2.5% | inhibition [12]: -8.3% | inhibition [13]: inactive | inhibition [14]: inactive

CNc1cc(Oc2cc(C(=O)Nc3cc(N4CCN(C)CC4)cc(C(F)(F)F)c3)ccc2C)ncn1
inhibition [15]: 12% | inhibition [16]: 15.6% | inhibition [17]: 15.6% | inhibition [18]: 1%
